Reference: ChEMBL document CHEMBL3259516, “Structure-based design and synthesis of bicyclic fused-pyridines as MEK inhibitors” (Bioorg Med Chem Lett, 2014)

Experiments:
[1] = biological target: T1, Dual specificity mitogen-activated protein kinase kinase 1 (Homo sapiens, UniProt Q02750); test: Inhibition of MEK1 (unknown origin)
COLO 205 = test: Antitumor activity against human COLO205 cells xenografted in mouse assessed as tumor growth inhibition at 3 mg/kg, po qd for 14 days relative to control; type: functional; conditions: COLO 205, 336 h, read-out: TGI
Outline: (§1)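 Human colorectal Colo-205 xenografts in mice; test agent given by oral gavage at 3.0 mg/kg once daily for 14 days. Tumor growth inhibition scored relative to control, and body weight followed in all animals throughout the study.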

[2] = Oral bioavailability in beagle dog at 1 mg/kg; type: ADME, organism-based, Canis lupus familiaris; conditions: in vivo
[3] = Cmax in rat at 5 mg/kg, po; type: ADME, organism-based; set-up: dose 5 mg/kg, route oral; conditions: in vivo
[4] = AUC in beagle dog at 1 mg/kg, po; type: ADME, organism-based, Canis lupus familiaris; set-up: dose 1 mg/kg, route oral; conditions: plasma
[5] = Plasma protein binding in human; type: ADME, cell-free; conditions: read-out: PPB (converted)
[6] = Clearance in rat liver microsomes; type: ADME; conditions: read-out: CLH
Mus musculus = test: Toxicity in mouse xenografted with human COLO205 cells assessed as change in body weight at 3 mg/kg, po qd for 14 days; type: organism-based, COLO 205; set-up: dose 3 mg/kg, route oral; conditions: in vivo, 336 h; outline: as §1
[7] = Inhibition of CYP450 (unknown origin) up to 50 uM; type: ADME; conditions: human
[8] = Cmax in beagle dog at 1 mg/kg, po; type: ADME, organism-based, Canis lupus familiaris; set-up: dose 1 mg/kg, route oral; conditions: in vivo
[9] = AUC in beagle dog at 1 mg/kg, iv; type: ADME, organism-based, Canis lupus familiaris; set-up: dose 1 mg/kg, route intravenous; conditions: plasma
[10] = Half life in beagle dog at 1 mg/kg, po; type: ADME, organism-based, Canis lupus familiaris; set-up: dose 1 mg/kg, route oral; conditions: in vivo
[11] = Clearance in human liver microsomes; type: ADME; conditions: read-out: CLH
[12] = Half life in rat at 5 mg/kg, po; type: ADME, organism-based; set-up: dose 5 mg/kg, route oral; conditions: in vivo
[13] = Half life in beagle dog at 1 mg/kg, iv; type: ADME, organism-based, Canis lupus familiaris; set-up: dose 1 mg/kg, route intravenous; conditions: in vivo
[14] = AUC in rat at 5 mg/kg, po; type: ADME, organism-based; set-up: dose 5 mg/kg, route oral; conditions: plasma
[15] = biological target: T1, Dual specificity mitogen-activated protein kinase kinase 1; test: Inhibition of MEK1 in human COLO205 cells; type: cell-based, COLO 205

T1 sequence (Q02750 whole entry): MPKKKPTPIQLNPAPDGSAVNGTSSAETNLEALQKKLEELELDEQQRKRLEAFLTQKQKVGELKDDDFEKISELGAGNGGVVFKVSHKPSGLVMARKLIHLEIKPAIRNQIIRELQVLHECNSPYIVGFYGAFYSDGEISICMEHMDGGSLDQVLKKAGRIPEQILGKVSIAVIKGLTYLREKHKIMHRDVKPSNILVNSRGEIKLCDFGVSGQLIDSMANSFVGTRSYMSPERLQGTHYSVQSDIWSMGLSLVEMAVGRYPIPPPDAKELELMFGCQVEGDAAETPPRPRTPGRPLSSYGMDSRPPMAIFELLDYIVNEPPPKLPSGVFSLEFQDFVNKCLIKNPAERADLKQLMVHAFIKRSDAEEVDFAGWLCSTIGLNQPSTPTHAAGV

| IC50 [1] [nM] | bioavailability [2] [%] | Cmax [3] [ng/mL] | AUC [4] [ng·h/mL] | fraction unbound [5] | microsomal CLint [6] [µL/min/mg] | inhibition (INH) [7] | Cmax [8] [ng/mL] | AUC [9] [ng·h/mL] | half-life [10] [min] | microsomal CLint [11] [µL/min/mg] | half-life [12] [min] | half-life [13] [min] | AUC [14] [ng·h/mL] | IC50 [15] [nM] | SMILES | inhibition in vivo at 3 mg/kg (COLO 205) [%] | Activity (Mus musculus) |
| --- | --- | --- | --- | --- | --- | --- | --- | --- | --- | --- | --- | --- | --- | --- | --- | --- | --- |
| > 1000 | – | – | – | – | – | – | – | – | – | – | – | – | – | – | O=C(NC[C@H](O)CO)c1ncncc1Nc1ccccc1F | – | – |
| – | 43 | 1080 | 510 | 0.033 | 2.38 | Not Active | 117 | 1190 | 293 | 1.25 | 334 | 187 | 4890 | – | O=c1c2c(Nc3ccc(I)cc3F)cncc2cnn1C[C@H](O)CO | 59.5 | Non-toxic |
| 1.79 | – | – | – | – | – | – | – | – | – | – | – | – | – | 6.92 | Cn1c(=O)c(F)c(Nc2ccc(I)cc2F)c2c(=O)n(C[C@@H](O)CO)cnc21 [TAK-733] | – | – |
